# HKDC1 inh: HKDC1 hexokinase inhibitors, primary screen, biochemical, fluorescence, uHTS. inhibition, % at 20 µM. recombinant HKDC1, G6PDH/diaphorase resazurin coupled fluorescence. 0.16% of 340,000 active. Q2TB90;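 active means inhibition above about 35% when tested at 20 µM, limit read from the data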;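 further: plate controls were DMSO wells with enzyme for no effect and DMSO wells lacking enzyme for full effect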
# Target sequence (Q2TB90 whole entry, looked up): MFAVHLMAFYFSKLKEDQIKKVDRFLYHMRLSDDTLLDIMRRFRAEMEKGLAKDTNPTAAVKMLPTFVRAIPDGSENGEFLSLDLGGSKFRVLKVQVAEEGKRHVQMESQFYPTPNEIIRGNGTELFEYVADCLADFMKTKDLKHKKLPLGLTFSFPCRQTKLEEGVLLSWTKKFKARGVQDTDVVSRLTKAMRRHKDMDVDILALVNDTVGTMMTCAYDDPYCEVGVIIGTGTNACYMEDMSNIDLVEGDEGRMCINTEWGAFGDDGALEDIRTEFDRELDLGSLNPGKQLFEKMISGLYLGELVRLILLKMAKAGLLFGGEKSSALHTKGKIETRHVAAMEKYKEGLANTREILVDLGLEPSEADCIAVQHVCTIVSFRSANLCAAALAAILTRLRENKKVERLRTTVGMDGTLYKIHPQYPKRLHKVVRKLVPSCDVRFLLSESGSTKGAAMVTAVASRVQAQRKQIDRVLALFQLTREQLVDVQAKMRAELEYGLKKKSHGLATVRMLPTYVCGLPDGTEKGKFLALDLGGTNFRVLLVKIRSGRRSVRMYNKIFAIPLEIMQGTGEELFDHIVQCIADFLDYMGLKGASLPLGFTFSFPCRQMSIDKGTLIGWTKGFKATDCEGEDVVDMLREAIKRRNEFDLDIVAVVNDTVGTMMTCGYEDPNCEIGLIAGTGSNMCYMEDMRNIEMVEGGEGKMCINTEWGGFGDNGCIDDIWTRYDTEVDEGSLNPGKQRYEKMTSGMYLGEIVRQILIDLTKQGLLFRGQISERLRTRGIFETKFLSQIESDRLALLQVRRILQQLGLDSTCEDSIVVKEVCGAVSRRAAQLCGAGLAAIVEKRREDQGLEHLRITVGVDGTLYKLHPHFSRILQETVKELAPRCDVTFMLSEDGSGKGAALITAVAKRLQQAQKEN
#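 Assay system – recombinant HKDC1 (HK5) hexokinase enzyme, produced in-house · Input – HKDC1 at 5 µg/mL · Reagent – glucose plus 1 mM ATP as hexokinase substrates · Timing – 90 min reaction incubation at room temperature, dark · Measured by – G6PDH/diaphorase-coupled fluorescence, 1 mM NADP, 100 µM resazurin, 525/613 nm · Benchmarks – DMSO-enzyme wells negative, buffer-substituted wells positive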
# UBC9 SUMO inh: inhibitors of in vitro SUMOylation cascade, primary screen, biochemical, HTRF, uHTS | AID 2006, 2009 | HTRF SUMOylation assay, SAE1/SAE2 + UBC9 | SUMO-conjugating enzyme UBC9 (Homo sapiens), P63279 | inhibition, % at 35 µM | 0.36% of 290,000 active; in the data active means inhibition above about 50%, passing the limit was not always enough; inconclusive means no clear call, values can overlap the other calls
# APOBEC3A inh: APOBEC3A ssDNA deaminase inhibitors, primary screen, selectivity assay for APOBEC3G inhibitor project, biochemical, FAM/TAMRA oligo cleavage fluorescence. DNA dC->dU-editing enzyme APOBEC-3A (Homo sapiens), P31941. recombinant A3A, FAM/TAMRA ssDNA deamination fluorescence. inhibition, % at 20 µM. 0.41% of 330,000 active;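 active means at least 40% inhibition at 20 µM here, with at most 30% in a related deaminase screen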;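 further: plate controls were A3A with DMSO for no effect and wells lacking A3A enzyme for full effect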
# PfGluPho inh: PfG6PD enzyme inhibitors, primary screen, biochemical, fluorescence intensity, uHTS; PfGluPho enzyme, NADPH resazurin-diaphorase fluorescence; inhibition, % at 20 µM; 0.78% of 350,000 active;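 active means inhibition reaching at least a set limit at 20 µM in the primary screen, cut at about 59% in these data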;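 further: 0% = DMSO wells with substrate and 100% = DMSO wells lacking glucose-6-phosphate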
# APOBEC3G inh: APOBEC3G DNA deaminase inhibitors, primary screen, biochemical, fluorescence, single-stranded DNA substrate, uHTS; recombinant A3G, ssDNA deamination FAM/TAMRA fluorescence; inhibition, % at 20 µM; 0.28% of 330,000 active;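 active means inhibition of at least 40% at 20 µM, with no more than 30% in the related APOBEC3A deaminase screen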;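 further: plate controls were DMSO wells with A3G for no effect and wells lacking A3G enzyme for full effect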
# M18AAP inhibitor: PfM18AAP inhibitors, malaria aminopeptidase, primary screen, biochemical, QFRET, recombinant enzyme. inhibition, % at 7.35 µM. H-Glu-NHMec fluorogenic cleavage. M18 aspartyl aminopeptidase (Plasmodium falciparum 3D7). 1.2% of 290,000 active;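 active means inhibition above the campaign mean inhibition over all tested compounds plus 3 SD, cut at about 28% in these data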;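 further: 0% = plate median of test compound wells and 100% = 2 mM ZnCl2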
# HKDC1 act conf: HKDC1 hexokinase activators, confirmation, biochemical, single concentration. shares compounds with HKDC1 inh. recombinant HKDC1, G6PDH/diaphorase resazurin fluorescence; stronger effect = lower value. inhibition, % at 20 µM. 14% of 740 active. AID 504708, 2011;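 active means inhibition at or below a set negative limit, negative inhibition meaning the enzyme was activated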
# The depositor's hits bear a star; ? = inconclusive; · = no result shown. Compounds with a hit are over-represented: about 2.4% of the library has one in this group of screens.
SMILES,HKDC1 inh,UBC9 SUMO inh,APOBEC3A inh,PfGluPho inh,APOBEC3G inh,M18AAP inhibitor,HKDC1 act conf
O=c1[nH]c(=O)c2nc3c4ccccc4c4ccccc4c3nc2[nH]1,37.3*,27.9,42.5,3.0,33.3,-13.3,-1.9
COc1ccc(-c2cc(N)n(CCC#N)n2)c(OC)c1,40.2*,5.9,0.8,-1.6,-2.7,-1.1,-34.9
CC(=O)C1=C(c2ccccc2)N(C(C)=O)n2c(C)nnc2S1,-314.6,-8.8,0.8,-3.1,-3.0,-5.3,-125.2*
COc1ccc(-c2[nH]c(-c3ccc(SC)cc3)nc2SCC(=O)Nc2nccs2)cc1,-54.3,-8.5,2.1,14.8,-0.2,-2.9,-36.1*
CC(=NNC(=S)Nc1cccc(Cl)c1)c1ccccn1,-46.4,·,·,35.3,·,·,-63.5*
Cc1ccc(/C=N/Nc2ccc3ccccc3n2)o1,1.8,-0.6,1.2,42.0,-1.2,13.7,·
NC(=O)C1CCN(c2nc(-c3cc4ccccc4o3)cs2)CC1,1.5,·,-3.5,24.9,-8.7,·,·
CCc1ccc(C2=NNC(=Nc3cccc(S(=O)(=O)N(C)C)c3)SC2)cc1,-177.3,-17.4,0.9,-0.5,-0.6,7.1,-140.7*
Cc1cc(C)c2c(C)c(C(=O)Nc3c(C)n(C)n(-c4ccccc4)c3=O)oc2c1,-0.6,-9.0,2.4,2.7,3.0,6.7,·
COc1ccc2[nH]c3c4c(ccc3c2c1)C(=O)C=CC4=O,51.1*,13.3,1.0,90.4*,19.6,-7.0,32.9
COc1cc(NS(=O)(=O)c2ccc(NC(C)=O)cc2)ncn1,-5.1,5.7,3.8,-9.5,-0.2,-2.7,·
O=C1CC(c2ccccc2)Cc2nc(NC3CC3)ncc21 (stereo unspecified),0.1,2.1,-0.9,-4.5,-1.8,-2.0,·
COc1ccc(C(=S)N2CCN(c3ccccc3Cl)CC2)cc1OC,-7.8,4.4,-2.7,46.7,36.9,13.1,·
CN(c1ccc(C(=O)N2CCN(Cc3ccccc3)CC2)cc1)S(=O)(=O)c1ccccc1,-75.7,-6.1,-0.3,-8.1,-3.1,3.2,-24.2
Cc1ccc(N=Cc2ccc(N(C)C)cc2)cc1,7.9,-23.1,0.0,11.3,-3.4,2.8,·
CCOC(=O)c1c(C)[nH]c(C2=NNC(=Nc3ccccc3OC)SC2)c1C,-164.6,-3.8,0.0,5.5,-4.1,-0.8,-86.4*
Cc1ccc(S(=O)(=O)c2cc(Nc3ccccc3)ccc2O)cc1,4.6,·,6.0,16.7,10.2,·,·
O=S(=O)(c1ccc(NC(=S)NN=C(Cc2ccccc2)Cc2ccccc2)cc1)N1CCOCC1,-47.1,5.5,-4.0,28.9,-10.5,29.3*,-43.9*
COc1cc(/C=C(\C#N)c2nc3ccc(C)cc3[nH]2)cc([N+](=O)[O-])c1O,41.3*,9.0,·,14.4,·,-0.7,42.2
CCCc1nc2oc3c(NCC4CCCO4)ncnc3c2c2c1COC(C)(C)C2 (stereo unspecified),35.4*,16.0,-2.9,41.7,-4.4,-11.6,28.9
CCOC(=O)N1CCN(C(c2cccc(OC)c2)c2sc3nc(C)nn3c2O)CC1 (stereo unspecified),-2.6,2.0,0.5,1.2,-4.3,5.7,·
O=[N+]([O-])c1cc(Cl)cc(/C=N\Nc2ccccn2)c1O,-7.4,-134.9,-5.1,-64.0,1.6,-1.5,·
COc1ccc(-c2nc(CS(=O)CC(=O)NCc3ccc(F)cc3)c(C)o2)cc1 (stereo unspecified),-2.9,11.9,-1.0,-0.4,1.2,-10.7,·
O=C1C=C(N2CCCCC2)c2ccccc2C1=O,80.6*,·,-4.1,47.5,1.0,·,86.1
COc1ccc(OC)c(C2C(C#N)=C(N)Oc3cc(N)ccc32)c1 (stereo unspecified),-0.5,24.4,-3.5,-2.8,-3.7,8.0,·
SMILES,HKDC1 inh,UBC9 SUMO inh,APOBEC3A inh,PfGluPho inh,APOBEC3G inh,M18AAP inhibitor,HKDC1 act conf
O=C(O)CCn1c(=O)n(CCC(=O)O)c(=O)n(CCC(=O)O)c1=O,0.2,6.3,14.4,3.4,4.1,-1.9,·
COc1ccc(-n2c(C)nc3sc4c(c3c2=O)CCCC4)cc1,·,13.3,6.8,·,-2.8,-0.2,·
O=[N+]([O-])c1cc(NS(=O)(=O)c2ccc(Cl)nc2)ccc1Cl,-2.2,·,-2.1,2.4,-6.7,·,·
Cc1ccc(C(=O)/C=C/c2cc(Br)cc(Br)c2O)o1,35.7*,2.4,8.7,-7.6,8.2,14.6,8.7
N#CC(C#N)=c1ccc2c(c1)N1C3=C(CCCC3)CC3CCCCC31N=2 (stereo unspecified),38.8*,-39.9,1.4,45.6,0.8,-6.4,-9.2
N/C(=N\O)c1ccc(NC(=O)c2cccs2)cc1,1.5,19.9,-1.8,9.3,-3.2,-7.6,·
O=C(O)c1ccc(N=Cc2c(O)ccc3ccccc23)cc1,33.4,18.2,-11.5,35.6,22.7,3.2,43.0
O=C(NCc1ccncc1)C(=O)N/N=C/c1ccc(OCc2ccccc2)cc1,-58.4,13.4,4.6,-29.6,0.9,-13.7,-16.5
COC(=O)CCC(=O)OC1(C)C(=O)C=C2C=C(C3CC3)N(C3CCCC3)C=C2C1=O (stereo unspecified),9.6,3.3,-4.1,53.0,-6.9,·,·
CC(C)(C)NC(=O)/C(=C\c1ccco1)NC(=O)c1ccco1,-4.4,-7.2,-2.2,8.3,-5.3,6.9,·
Cc1nc([N+](=O)[O-])c(Br)n1CC(=O)c1ccc2ccccc2c1,45.7*,-3.2,3.4,-0.2,-0.8,-7.0,40.1
Cn1c2ccccc2c(=O)c2c(=O)n(C3CCCCCC3)c(C3CCCCC3)nc21,34.9,-11.0,·,37.4,·,5.1,2.2
Cc1ccc(N2C(=O)N(CC(=O)NC(N)=O)C(=O)C2C)cc1 (stereo unspecified),-1.8,-4.1,-2.7,0.3,-1.8,3.9,·
CC(=O)n1cc(N(C(=O)CCl)c2ccc(Cl)cc2)c2ccccc21,58.3*,12.0,-4.6,-0.8,-9.6,5.2,33.2
CCOc1ccccc1Nc1nnc(SCc2nnc(-c3cc(OC)c(OC)c(OC)c3)o2)s1,48.2*,-3.7,-7.2,42.1,-10.8,-4.7,44.7
CCOC(=O)c1c(C)[nH]c(C2=NNC(=Nc3ccccc3)SC2)c1C,-305.8,-1.8,·,15.3,·,11.3,-141.4*
COc1ccc(S(=O)(=O)N2CCCC(C(=O)NCc3cccnc3)C2)cc1OC (stereo unspecified),-2.8,·,-0.9,-2.2,-3.7,·,·
COC(=O)CSc1nnc(-c2ccccc2OC)n1-c1ccc(C)cc1,-2.2,23.6,-6.0,-0.4,-10.2,-3.4,·
NC(CSC(c1ccccc1)(c1ccccc1)c1cccc2ccccc12)C(=O)O (stereo unspecified),35.4*,·,·,49.0,·,·,2.9

# Compound activity: PubChem BioAssay, several laboratories
